Reference: ChEMBL document CHEMBL3232816, “Substituted E-3-(3-indolylmethylene)1,3-dihydroindol-2-ones with antiproliferative activity. Study of the effects on HL-60 leukemia cells” (2014)
Calls of active or inactive are those of the source. The rule behind the calls is not given here.

Assays:
HL-60 [1] = test: Cell cycle arrest in human HL60 cells assessed as accumulation at G2-M phase at 1 uM after 24 hrs by propidium iodide staining-based flow cytometric analysis (reference value: 10.7%); type: functional
HL-60 [2] = test: Induction of apoptosis in human HL60 cells assessed as increase in caspase proteolytic activity using DEVD as substrate at 1 uM after 24 hrs by fluorometric analysis; type: functional, cell-based
Outline: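 After 24 h exposure of HL-60 cells to 1 μM compound or DMSO vehicle, DEVD-hydrolysing caspase (DEVDase) activity was measured fluorometrically in cell extracts. Means ± s.e.m. of three determinations.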

HL-60 [3] = test: Induction of apoptosis in human HL60 cells assessed as early apoptotic cells at 1 uM after 24 hrs by annexin V-FLUOS staining-based flow cytometric analysis (reference value: 4%); type: functional
[4] = Cytotoxicity against human prostate cancer cells after 48 hrs; type: functional; conditions: Cancer cell lines; for CC50: read-out: LC50 (the source's name)
Outline: (§1)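 NCI 60-line panel. Compounds were dissolved in DMSO and tested at five 10-fold dilutions, the highest 10^-4 M (10^-3 M where footnoted), over 48 h of incubation. The readouts were GI50, TGI and LC50 in μM, with the panel mean also given. Only compounds passing a 10^-5 M single-dose prescreen were tested; some were repeated and averaged over two experiments.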

[5] = Cytotoxicity against human CNS cancer cells after 48 hrs; type: functional; conditions: Cancer cell lines; for CC50: read-out: LC50 (the source's name); outline: as §1
HL-60 [6] = test: Effect on autophagy in human HL60 cells by LC3 protein processing assay; type: functional, cell-based
HL-60 [7] = test: Cytotoxicity against human HL60 cells assessed as growth inhibition at 1 uM measured up to 48 hrs; type: functional, cell-based
Outline: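 HL-60 cells, RPMI 1640 with 10% fetal calf serum and 2 mM glutamine, 37 °C, 5% CO2. Cells received 1 μM compound diluted from a 10 mmol/L DMSO stock; controls got equal DMSO. Viable cells were counted daily to follow total cell number. Means ± s.e.m. of three determinations.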

[8] = Cytotoxicity against human renal cancer cells after 48 hrs; type: functional; conditions: Cancer cell lines; outline: as §1
[9] = Cytotoxicity against human colon cancer cells after 48 hrs; type: functional; conditions: Cancer cell lines; for CC50: read-out: LC50 (the source's name); outline: as §1
HL-60 [10] = test: Effect on autophagy in human HL60 cells by acridine orange staining; type: functional, cell-based
[11] = Cytotoxicity against human melanoma cells after 48 hrs; type: functional; conditions: Melanoma cell; outline: as §1
[12] = Cytotoxicity against human breast cancer cells after 48 hrs; type: functional; conditions: Cancer cell lines; outline: as §1
[13] = Cytotoxicity against human NSCLC cells after 48 hrs; type: functional; outline: as §1
HL-60 [14] = test: Induction of apoptosis in human HL60 cells assessed as increase in intracellular free Mg2+ level at 1 uM after 24 hrs by Mag-Fura2 probe-based fluorometric analysis; type: functional, cell-based
Outline: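 They were loaded with 5 μM Mag-Fura2 for 60 min at 37 °C in the dark, washed, and held 45 min at room temperature. Emission at 510 nm was read with excitation at 335/370 nm. Rmin came from 5 mM EDTA/EGTA then 0.1% Triton X-100, Rmax from MgSO4. Free Mg2+ was calculated with Kd 2.1 mM, in triplicate.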

HL-60 [15] = test: Induction of apoptosis in human HL60 cells assessed as increase in intracellular free Ca2+ level at 1 uM after 24 hrs by INDO-1/AM probe-based fluorometric analysis; type: functional, cell-based
Outline: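 They were stained with 5 μM INDO-1/AM, excited at 346 nm, and emission read at 405/485 nm. Rmin came from 5 mM EDTA/EGTA plus 5 μM digitonin, Rmax from 10 mM CaCl2. Free Ca2+ was calculated with Kd […]. Means ± s.e.m., n=3.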

HL-60 [16] = test: Induction of apoptosis in human HL60 cells assessed as increase in oxidative stress at 1 uM after 24 hrs by DCFDA staining; type: functional, cell-based
Outline: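 Intracellular peroxides in HL-60 cells treated 24 h with 1 μM compound or DMSO. Cells were loaded with 5 μM DCF-DA for 30 min at 37 °C, then DCF fluorescence was acquired by flow cytometry with logarithmic amplification. Means ± s.e.m., n=3.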

[17] = Cytotoxicity against human ovarian cancer cells after 48 hrs; type: functional; conditions: Cancer cell lines; outline: as §1
HL-60 [18] = test: Cell cycle arrest in human HL60 cells assessed as accumulation at G0-G1 phase at 1 uM after 24 hrs by propidium iodide staining-based flow cytometric analysis (reference value: 32.4%); type: functional
HL-60 [19] = test: Cell cycle arrest in human HL60 cells assessed as accumulation at S phase at 1 uM after 24 hrs by propidium iodide staining-based flow cytometric analysis (reference value: 56.9%); type: functional
[20] = Cytotoxicity against human leukemia cells after 48 hrs; type: functional; conditions: for GI50 / TGI: Leukemia cell; outline: as §1

SMILES: COc1ccc(CCn2c(Cl)c(/C=C3/C(=O)Nc4ccccc43)c3ccccc32)cc1
- Activity (HL-60 [1]): 69.3%
- Activity (HL-60 [2]): Active
- Activity (HL-60 [3]): 50%
- GI50 [4]: 0.35 µM
- TGI [4]: 19.5 µM
- CC50 [4]: 55 µM
- GI50 [5]: 0.34 µM
- TGI [5]: 8.32 µM
- CC50 [5]: 58.9 µM
- Activity (HL-60 [6]): Active
- growth inhibition (GI) (HL-60 [7]): Active
- GI50 [8]: 0.48 µM
- LC50 [8]: 72.4 µM
- TGI [8]: 18.6 µM
- GI50 [9]: 0.28 µM
- TGI [9]: 1.82 µM
- CC50 [9]: 52.5 µM
- Activity (HL-60 [10]): Active
- GI50 [11]: 0.46 µM
- LC50 [11]: 63.1 µM
- TGI [11]: 9.12 µM
- GI50 [12]: 0.32 µM
- TGI [12]: 6.31 µM
- GI50 [13]: 0.43 µM
- LC50 [13]: 74.1 µM
- TGI [13]: 15.1 µM
- Activity (HL-60 [14]): Active
- Activity (HL-60 [15]): Active
- Activity (HL-60 [16]): Active
- GI50 [17]: 0.34 µM
- LC50 [17]: 69.2 µM
- TGI [17]: 13.5 µM
- Activity (HL-60 [18]): 16.7%
- Activity (HL-60 [19]): 14%
- GI50 [20]: 0.35 µM
- TGI [20]: 15.5 µM

SMILES: COc1cc2c(/C=C3/C(=O)Nc4ccc(O)cc43)c(Cl)n(Cc3cc(OC)c(OC)c(OC)c3)c2cc1C
- GI50 [4]: 2.29 µM
- TGI [4]: 50.1 µM
- GI50 [5]: 2.04 µM
- TGI [5]: 34.7 µM
- GI50 [8]: 2.75 µM
- TGI [8]: 33.1 µM
- GI50 [9]: 2.29 µM
- TGI [9]: 49 µM
- GI50 [11]: 1.45 µM
- TGI [11]: 11.5 µM
- GI50 [12]: 1.41 µM
- TGI [12]: 34.7 µM
- GI50 [13]: 2.4 µM
- TGI [13]: 32.4 µM
- GI50 [17]: 2.34 µM
- TGI [17]: 43.6 µM
- GI50 [20]: 1.41 µM
- TGI [20]: 18.6 µM

SMILES: COc1cc2c(/C=C3/C(=O)Nc4ccc(Cl)cc43)c(Cl)n(Cc3cc(OC)c(OC)c(OC)c3)c2cc1C
- GI50 [4]: 1.78 µM
- TGI [4]: 3.89 µM
- CC50 [4]: 8.91 µM
- GI50 [5]: 2.34 µM
- TGI [5]: 6.03 µM
- CC50 [5]: 23.4 µM
- GI50 [8]: 2.95 µM
- LC50 [8]: 18.6 µM
- TGI [8]: 7.24 µM
- GI50 [9]: 2.19 µM
- TGI [9]: 5.62 µM
- CC50 [9]: 29.5 µM
- GI50 [11]: 2.29 µM
- LC50 [11]: 17.8 µM
- TGI [11]: 5.75 µM
- GI50 [12]: 2.09 µM
- TGI [12]: 5.5 µM
- CC50 ([12]; read-out: LC50 (the source's name)): 22.4 µM
- GI50 [13]: 2.29 µM
- LC50 [13]: 16.2 µM
- TGI [13]: 5.89 µM
- GI50 [17]: 3.72 µM
- LC50 [17]: 39.8 µM
- TGI [17]: 13.8 µM
- LC50 (concentration giving 50% net cell kill) [20]: 15.8 µM
- GI50 [20]: 1.86 µM
- TGI [20]: 4.79 µM
